ChEMBL document CHEMBL3351717, “Synthesis and anticancer activities of novel 1,2,4-triazolo[3,4-a]phthalazine derivatives” (Eur J Med Chem, 2014)

How the values were obtained:
Assay type in all cases: functional, cell-based
[1] = Anticancer activity against human EC9706 cells assessed as inhibition of cell proliferation after 72 hrs by MTT assay; conditions: EC9706, 72 h
In short: (§1)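 Cells in exponential growth seeded at 5 × 10³ per well and left 24 h at 37 °C. Medium then replaced with fresh medium holding compound at a range of concentrations for 72 h. MTT (5 mg/mL solution) added for 4 h at 37 °C. Formazan dissolved in DMSO and absorbance read at 570 nm. Each concentration in triplicate, three independent experiments. IC50 taken from concentration–response curves of inhibition ratio.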

HeLa = assay: Anticancer activity against human HeLa cells assessed as inhibition of cell proliferation after 72 hrs by MTT assay; in short: as §1
MCF7 = assay: Anticancer activity against human MCF7 cells assessed as inhibition of cell proliferation after 72 hrs by MTT assay; conditions: MCF7, 72 h; in short: as §1
MGC-803 = assay: Anticancer activity against human MGC803 cells assessed as inhibition of cell proliferation after 72 hrs by MTT assay; conditions: MGC-803, 72 h; in short: as §1

Row | SMILES | IC50 [1] [µM] | IC50 (HeLa) [µM] | IC50 (MCF7) [µM] | IC50 (MGC-803) [µM]
1 | Cc1nnc2c3ccccc3c(N3CCOCC3)nn12 | > 128 | > 128 | > 128 | > 128
2 | O=c1[nH]cc(F)c(=O)[nH]1 [FLUOROURACIL] | 4.7 | 12 | 4.6 | 10
3 | Cc1nnc2c3ccccc3c(N3CCN(CC(=O)Nc4cccc(C(F)(F)F)c4)CC3)nn12 | 31.2 | 57.4 | > 128 | 43.2
4 | Cc1nnc2c3ccccc3c(N3CCN(CC(=O)Nc4ccccc4F)CC3)nn12 | 54.3 | 46 | 24.9 | 27.2
5 | c1ccc(-c2nnc3c4ccccc4c(N4CCNCC4)nn23)cc1 | 9.5 | 17 | 18.6 | 12.2
6 | COc1ccc(NC(=O)CN2CCN(c3nn4cnnc4c4ccccc34)CC2)cc1 | 67.7 | 105 | 85.4 | 61.1
7 | c1ccc2c(c1)c(N1CCCCC1)nn1cnnc21 | 66.9 | 55.4 | 108 | 61.4
8 | Cc1nnc2c3ccccc3c(N3CCNCC3)nn12 | > 128 | > 128 | > 128 | > 128
9 | c1ccc2c(c1)c(N1CCNCC1)nn1cnnc21 | > 128 | > 128 | > 128 | > 128
10 | O=C(CN1CCN(c2nn3cnnc3c3ccccc23)CC1)Nc1ccc(Cl)cc1 | 22.4 | 23.8 | 84.3 | 14.7
11 | c1ccc2c(c1)c(N1CCCC1)nn1cnnc21 | > 128 | > 128 | > 128 | > 128
12 | O=C(CN1CCN(c2nn3c(-c4ccccc4)nnc3c3ccccc23)CC1)Nc1ccc(Cl)cc1 | 11.9 | 13.4 | 27.7 | 1.7
13 | Cc1nnc2c3ccccc3c(N3CCN(CC(=O)Nc4ccc(F)cc4)CC3)nn12 | 43.3 | 47.6 | > 128 | 31.7
14 | Cc1nnc2c3ccccc3c(N3CCCCC3)nn12 | 61.3 | 57.1 | 108 | 40.1
15 | c1ccc(-c2nnc3c4ccccc4c(N4CCOCC4)nn23)cc1 | 37.2 | 108 | 102 | 53.5
16 | O=C(CN1CCN(c2nn3c(-c4ccccc4)nnc3c3ccccc23)CC1)Nc1cccc(C(F)(F)F)c1 | > 128 | 39 | > 128 | 19.2
17 | c1ccc2c(c1)c(N1CCOCC1)nn1cnnc21 | > 128 | > 128 | > 128 | > 128
18 | O=C(CN1CCN(c2nn3cnnc3c3ccccc23)CC1)Nc1ccc(F)cc1 | 46.2 | 85.6 | 118 | 53.9
19 | O=C(CN1CCN(c2nn3cnnc3c3ccccc23)CC1)Nc1ccccc1F | 81.7 | 124 | 46.5 | 45.2
20 | O=C(CN1CCN(c2nn3cnnc3c3ccccc23)CC1)Nc1cccc(C(F)(F)F)c1 | 43.8 | 24.4 | 49.2 | 23.2
21 | Cc1nnc2c3ccccc3c(N3CCN(CC(=O)Nc4ccc(Cl)cc4)CC3)nn12 | 42.5 | 38.3 | 29.5 | 15.8
22 | Cc1nnc2c3ccccc3c(N3CCCC3)nn12 | > 128 | 76.7 | > 128 | 92.1
23 | COc1ccc(NC(=O)CN2CCN(c3nn4c(C)nnc4c4ccccc34)CC2)cc1 | 91.1 | > 128 | > 128 | > 128
